The structures appear in SMILES notation.

As usually defined, the EC50 is the concentration that produces a half-maximal response. A low value points to greater potency. What is called inhibition is the percentage by which the read-out fell short of the control. Read a high inhibition as a response far below the control.

Holding throughout (format): cell-based
The target of experiment [1] is T1, Potassium voltage-gated channel subfamily KQT member 5 (Homo sapiens, UniProt Q9NR82). Briefly: Activity at human KCNQ5 expressed in CHOK1 cells assessed as ratio of amplitude of outward current in presence of test compound to amplitude of outward current in absence of test compound at 10 uM at -10 mV by whole cell patch clamp assay. The essentials: (§1)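 CHO-K1 cells expressing the channel, whole-cell voltage clamp, compound at 10 μM. Read-out is the outward current ratio I/I0 with and without compound, taken at −10 mV. I/I0 > 1 counts as activation and < 1 as inhibition. More than four cells per compound.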
T1 sequence (Q9NR82 whole entry): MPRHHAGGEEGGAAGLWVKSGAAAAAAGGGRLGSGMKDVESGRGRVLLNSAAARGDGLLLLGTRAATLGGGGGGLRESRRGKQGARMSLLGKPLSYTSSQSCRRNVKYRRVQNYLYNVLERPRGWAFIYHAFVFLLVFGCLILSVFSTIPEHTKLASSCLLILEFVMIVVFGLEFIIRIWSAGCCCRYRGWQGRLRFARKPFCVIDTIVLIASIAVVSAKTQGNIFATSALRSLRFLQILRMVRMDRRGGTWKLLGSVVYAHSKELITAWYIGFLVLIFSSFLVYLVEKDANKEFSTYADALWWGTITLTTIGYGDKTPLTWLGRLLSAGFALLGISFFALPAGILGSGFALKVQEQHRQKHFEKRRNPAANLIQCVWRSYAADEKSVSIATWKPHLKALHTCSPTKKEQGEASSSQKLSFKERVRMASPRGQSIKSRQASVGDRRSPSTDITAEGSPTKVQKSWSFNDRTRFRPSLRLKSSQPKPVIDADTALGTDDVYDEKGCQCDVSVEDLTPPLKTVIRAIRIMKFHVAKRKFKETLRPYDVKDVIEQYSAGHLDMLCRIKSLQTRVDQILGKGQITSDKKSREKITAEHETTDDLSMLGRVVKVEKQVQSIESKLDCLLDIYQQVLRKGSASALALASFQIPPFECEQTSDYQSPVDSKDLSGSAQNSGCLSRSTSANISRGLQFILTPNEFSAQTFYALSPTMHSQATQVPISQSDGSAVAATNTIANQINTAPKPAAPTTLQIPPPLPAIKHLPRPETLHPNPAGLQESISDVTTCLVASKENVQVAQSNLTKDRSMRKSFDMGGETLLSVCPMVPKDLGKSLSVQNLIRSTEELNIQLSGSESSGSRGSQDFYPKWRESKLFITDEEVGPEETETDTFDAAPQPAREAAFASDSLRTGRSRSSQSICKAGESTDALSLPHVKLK

The target in experiment [2] is Potassium voltage-gated channel subfamily KQT member 2 (Rattus norvegicus) (UniProt O88943). The experiment in a line: Activity at rat KCNQ2 expressed in CHOK1 cells assessed as ratio of amplitude of outward current in presence of test compound to amplitude of outward current in absence of test compound at 10 uM at -10 mV by whole cell patch clamp assay. The essentials:
as §1
A general note: In patch-clamp work, channel activity is measured electrically.

In experiment [3] the target is T2, Potassium voltage-gated channel subfamily KQT member 4 (Homo sapiens) (UniProt P56696).
T2 sequence (whole entry): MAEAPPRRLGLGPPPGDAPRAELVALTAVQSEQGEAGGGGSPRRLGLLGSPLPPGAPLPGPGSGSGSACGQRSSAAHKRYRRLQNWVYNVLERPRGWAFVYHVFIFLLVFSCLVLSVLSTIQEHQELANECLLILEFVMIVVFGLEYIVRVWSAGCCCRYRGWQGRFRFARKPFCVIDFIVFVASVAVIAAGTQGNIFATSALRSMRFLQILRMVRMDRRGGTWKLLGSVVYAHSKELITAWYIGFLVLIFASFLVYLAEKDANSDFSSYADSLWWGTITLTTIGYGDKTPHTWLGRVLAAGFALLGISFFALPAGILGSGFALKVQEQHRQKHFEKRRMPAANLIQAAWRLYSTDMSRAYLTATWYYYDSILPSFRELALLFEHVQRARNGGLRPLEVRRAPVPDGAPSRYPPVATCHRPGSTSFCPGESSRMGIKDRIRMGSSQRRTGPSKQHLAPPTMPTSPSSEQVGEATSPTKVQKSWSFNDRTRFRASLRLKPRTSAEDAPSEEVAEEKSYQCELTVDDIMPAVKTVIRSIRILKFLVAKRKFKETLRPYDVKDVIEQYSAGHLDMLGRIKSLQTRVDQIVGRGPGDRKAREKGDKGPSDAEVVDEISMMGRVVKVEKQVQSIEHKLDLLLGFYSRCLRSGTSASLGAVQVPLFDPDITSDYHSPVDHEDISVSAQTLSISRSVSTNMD
Briefly: Activity at human KCNQ4 expressed in CHOK1 cells assessed as ratio of amplitude of outward current in presence of test compound to amplitude of outward current in absence of test compound at 10 uM at -10 mV by whole cell patch clamp assay. The essentials:
as §1

Experiment [4] has as its target Potassium voltage-gated channel subfamily KQT member 2 (Rattus norvegicus, UniProt O88943). The experiment in a line: Agonist activity at rat KCNQ2 expressed in CHOK1 cells by whole cell patch clamp assay. The essentials: (§2)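 Concentration–response by whole-cell voltage clamp in CHO-K1 cells transiently expressing the homomeric channel. EC50 and Hill coefficient come from fitting outward currents recorded across the tested concentrations.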

In experiment [5] the target is T3, Potassium voltage-gated channel subfamily KQT member 4 (Homo sapiens, UniProt P56696).
T3 sequence (P56696 whole entry): T2 sequence (whole entry)
Briefly: Agonist activity at human KCNQ4 expressed in CHOK1 cells by whole cell patch clamp assay. The essentials: as §2

Experiment [6] addresses T1, Potassium voltage-gated channel subfamily KQT member 5. The experiment in a line: Agonist activity at human KCNQ5 expressed in CHOK1 cells by whole cell patch clamp assay. The essentials: as §2
For experiment [7], the target named is Potassium voltage-gated channel subfamily KQT member 2 (Rattus norvegicus) (UniProt O88943). Briefly: Inhibition of rat KCNQ2 expressed in CHOK1 cells at 10 uM at -10 mV by whole cell patch clamp assay relative to control. The essentials: as §1
Potassium voltage-gated channel subfamily KQT member 2 (Rattus norvegicus), sequence (O88943 whole entry): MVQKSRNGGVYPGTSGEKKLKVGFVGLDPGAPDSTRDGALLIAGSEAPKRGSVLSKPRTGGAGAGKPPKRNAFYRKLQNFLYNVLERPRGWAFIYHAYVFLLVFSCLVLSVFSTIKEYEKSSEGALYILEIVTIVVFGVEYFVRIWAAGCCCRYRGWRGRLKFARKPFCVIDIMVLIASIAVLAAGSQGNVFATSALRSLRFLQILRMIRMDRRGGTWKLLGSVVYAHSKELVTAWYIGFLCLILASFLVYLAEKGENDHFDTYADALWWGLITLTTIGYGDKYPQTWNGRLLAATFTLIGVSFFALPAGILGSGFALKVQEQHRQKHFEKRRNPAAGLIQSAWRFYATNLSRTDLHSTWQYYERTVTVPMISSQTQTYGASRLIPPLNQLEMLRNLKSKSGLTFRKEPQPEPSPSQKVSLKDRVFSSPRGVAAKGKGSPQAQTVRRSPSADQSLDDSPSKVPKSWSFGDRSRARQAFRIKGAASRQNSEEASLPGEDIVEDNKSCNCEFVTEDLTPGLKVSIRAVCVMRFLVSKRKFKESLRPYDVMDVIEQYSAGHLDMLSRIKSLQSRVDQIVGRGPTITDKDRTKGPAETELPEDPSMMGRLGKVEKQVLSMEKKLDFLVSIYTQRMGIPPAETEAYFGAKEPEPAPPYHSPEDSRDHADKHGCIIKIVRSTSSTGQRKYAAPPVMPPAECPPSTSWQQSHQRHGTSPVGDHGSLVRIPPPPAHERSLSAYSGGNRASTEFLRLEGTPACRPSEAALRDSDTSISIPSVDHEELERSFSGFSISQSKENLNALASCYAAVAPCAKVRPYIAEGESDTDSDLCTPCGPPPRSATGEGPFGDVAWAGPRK
Experiment [8] has the same target. The experiment in a line: Effect on voltage-dependent activation of rat KCNQ2 expressed in CHOK1 cells assessed as negative shift in current activation curve at 10 uM by whole cell patch clamp assay.
The target of experiment [9] is T2, Potassium voltage-gated channel subfamily KQT member 4 (Homo sapiens). Briefly: Effect on voltage-dependent activation of human KCNQ4 expressed in CHOK1 cells assessed as negative shift in current activation curve at 10 uM by whole cell patch clamp assay.

Potassium voltage-gated channel subfamily KQT member 2, sequence (O88943 whole entry): as above

Consider `C#CCN(Cc1ccc(F)cc1)c1ccc(NC(=O)OCC=C)c(NC(=O)OCC=C)c1`, for which the values for the Ratio in experiment [1], in [2] and in experiment [3] were 5.26, 0.67 and 2.21, respectively.

For `C#CCN(Cc1ccc(F)cc1)c1ccc(NC(=O)OCC)c(NC(=O)OCC=C)c1`, the Ratio in [1] amounted to 4.67; in [2] it was 0.96; in [3], 3.68.

As to `C#CCN(Cc1ccc(F)cc1)c1ccc(NC(=O)OC(C)(C)C)c(NC(=O)OC(C)(C)C)c1`, the EC50 was more than 30000 nM in experiment [4], 2030 nM in experiment [5] and 2430 nM in experiment [6]. Besides, the values for the Ratio in [1], in experiment [2] and in [3] were 5.32, 1 and 3.05, respectively.

On to `C#CCN(Cc1ccc(F)cc1)c1ccc(NC(=O)OCC)c(NC(=O)OCC(C)C)c1`, for which the results for the Ratio in experiment [1], in [2] and in [3] were 4.84, 1.04 and 5.19, respectively.

Regarding `C#CCN(Cc1ccc(F)cc1)c1ccc(NC(=O)OC2CCC2)c(NC(=O)OC2CCC2)c1`, the Ratio in [1] stood at 1.33; in [2], 0.26; in experiment [3], 1.21.

`C=CCN(Cc1ccc(F)cc1)c1ccc(NC(=O)OCC)c(NC(=O)OCC)c1`: the inhibition in [7] worked out at 70%. Moreover, the figures for the Ratio in [1] and in experiment [2] were 1.49 and 0.3, respectively.

On to `C#CCN(Cc1ccc(F)cc1)c1ccc(NC(=O)OCCC)c(NC(=O)OCCC)c1`, for which the Ratio is 2.75 in experiment [1], 0.78 in experiment [2] and 2.58 in experiment [3].

Turning to `C#CCN(Cc1ccc(F)cc1)c1ccc(NC(=O)OCC)c(NC(=O)OCCCC)c1`, the values for the Ratio in [1], in experiment [2] and in [3] were 3.62, 1.06 and 4.16, respectively.

`CCOC(=O)Nc1ccc(N(CC=C(C)C)Cc2ccc(F)cc2)cc1NC(=O)OCC`: the figures for the Ratio in experiment [1], in experiment [2] and in experiment [3] were 1.37, 0.66 and 3.63, respectively.

In the case of `C/C=C/CN(Cc1ccc(F)cc1)c1ccc(NC(=O)OCC)c(NC(=O)OCC)c1`, the values for the Ratio in [1], in experiment [2] and in experiment [3] were 1.36, 0.87 and 1.85, respectively.

On to `C#CCN(Cc1ccc(F)cc1)c1ccc(NC(=O)OC2CCCC2)c(NC(=O)OC2CCCC2)c1`, for which the Ratio in experiment [1] is 1.25; in [2], 0.21; in experiment [3] it was 0.88.

Turning to `C#CCN(Cc1ccc(F)cc1)c1ccc(NC(=O)OC)c(NC(=O)OC)c1`, the results for the Ratio in [1], in [2] and in experiment [3] were 2.89, 1.37 and 4.77, respectively.

As for `C#CCN(Cc1ccc(F)cc1)c1ccc(NC(=O)OC(C)(C)C)c(NC(=O)OCC)c1`, the EC50 was more than 30000 nM in experiment [4], 1420 nM in experiment [5] and 1370 nM in experiment [6]. Moreover, the Ratio was determined as 4.59 in experiment [1], 1.07 in experiment [2] and 7.71 in [3].

For the compound `C/C=C(\C)CN(Cc1ccc(F)cc1)c1ccc(NC(=O)OCC)c(NC(=O)OCC)c1`, the values for the Ratio in experiment [1], in experiment [2] and in experiment [3] were 1.28, 0.85 and 2.36, respectively.

With `CCOC(=O)Nc1ccc(N(CC2=CCCCC2)Cc2ccc(F)cc2)cc1NC(=O)OCC`, the Ratio in [1] was 1.05; in experiment [2] it was 1.19; in experiment [3], 1.49.

On to `CCOC(=O)Nc1ccc(N(CC#Cc2ccccc2)Cc2ccc(F)cc2)cc1NC(=O)OCC`, for which the Ratio worked out at 1.13 in [1], 1.26 in experiment [2] and 1.54 in experiment [3].

In the case of `C#CCN(Cc1ccc(F)cc1)c1ccc(NC(=O)Oc2ccccc2)c(NC(=O)Oc2ccccc2)c1`, the Ratio in experiment [1] worked out at 1.16; in [2], 0.91; in experiment [3], 1.22.

For `C#CCN(Cc1ccc(F)cc1)c1ccc(NC(=O)OCCCC)c(NC(=O)OCCCC)c1`, the Ratio was determined as 4.13 in experiment [1], 0.77 in experiment [2] and 2.75 in [3].

On to `C#CCN(Cc1ccc(F)cc1)c1ccc(NC(=O)OCc2ccccc2)c(NC(=O)OCc2ccccc2)c1`, for which the Ratio turned out to be 3.57 in [1], 1.25 in experiment [2] and 3.02 in experiment [3].

As for `C#CCN(Cc1ccc(F)cc1)c1ccc(NC(=O)OCC)c(NC(=O)OCc2ccccc2)c1`, the Ratio in [1] is 2.57; in experiment [2], 0.97; in experiment [3] it was 1.27.

As to `C#CCN(Cc1ccc(F)cc1)c1ccc(NC(=O)OCC(C)C)c(NC(=O)OCC(C)C)c1`, the Ratio is 1.73 in [1], 0.83 in experiment [2] and 1.52 in [3].

Take `C#CCN(Cc1ccc(F)cc1)c1ccc(NC(=O)OC2CC2)c(NC(=O)OC2CC2)c1`: the results for the Ratio in [1], in [2] and in experiment [3] were 2.55, 0.64 and 1.51, respectively.

Regarding `C#CCN(Cc1ccc(F)cc1)c1ccc(NC(=O)OC(C)C)c(NC(=O)OC(C)C)c1`, the Ratio in [1] turned out to be 3.11; in experiment [2], 0.35; in experiment [3], 1.33.

Consider `CCOC(=O)Nc1ccc(NCc2ccc(F)cc2)cc1N` [EZOGABINE], for which the EC50 in [4] stood at 2170 nM; in [5], 5900 nM; in [6], 3450 nM. Further, the Activity in experiment [8] and in [9] was 20 to 30 mV throughout. The Ratio in [2] turned out to be 1.6.

In the case of `C#CCN(Cc1ccc(F)cc1)c1ccc(NC(=O)OCC)c(NC(=O)OC)c1`, the Ratio amounted to 3.34 in experiment [1], 0.61 in experiment [2] and 2.56 in experiment [3].

As to `C#CCN(Cc1ccc(F)cc1)c1ccc(NC(=O)OCC)c(NC(=O)OCCC)c1`, the Ratio in [1] is 5.81; in experiment [2] it was 1.07; in [3] it was 3.95.

Consider `C#CCN(Cc1ccc(F)cc1)c1ccc(NC(=O)OCC)c(NC(=O)OC(C)C)c1`, for which the Ratio in experiment [1] worked out at 5.71; in experiment [2], 0.94; in experiment [3] it was 5.01.

Source of the values: ChEMBL document CHEMBL4382285, “Discovery of Novel Retigabine Derivatives as Potent KCNQ4 and KCNQ5 Channel Agonists with Improved Specificity” (ACS Med Chem Lett, 2019).
